Laboratory results as given in ChEMBL document CHEMBL2093137, “WHO-TDR NTD Screening”.
In brackets after ≈: the same amount, converted by molar mass.

How the values were obtained:
[1] = system: Trypanosoma brucei brucei; test: WHO-TDR: Human African Trypanosomiasis (HAT); assay type: functional, organism-based; settings: Squib-427
Outline: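 Antiparasitic potency is reported as IC50. The screen covered 10,000 compounds from a diverse Life Chemicals library, filtered for drug-likeness and reactive groups, tested on whole bloodstream-form Trypanosoma brucei of the Squib 427 strain.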

Schistosoma mansoni [2] = test: (§1) WHO-TDR: Schistosomiasis; assay type: functional; design: concentration or dose not given beside the values
Outline: (§2)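 Values are reported as percent inhibition and IC50. They come from a whole-organism screen of a 10,000-compound diverse Life Chemicals library against larval and/or adult worms of Schistosoma mansoni, Puerto Rican strain. The library had been filtered for drug-likeness and reactive groups.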

Onchocerca lienalis = test: (§3) WHO-TDR: Onchocerciasis; assay type: functional; design: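 at 12.5 µM on microfilariae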
Outline: (§4)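 Values are reported as percent inhibition and as IC50. They come from a whole-organism screen of a 10,000-compound diverse Life Chemicals library against microfilariae of Onchocerca ochengi or Onchocerca lienalis. The screen followed previously published standard procedures, with reference drugs as positive controls.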

Leishmania infantum = test: WHO-TDR: Leishmaniasis; assay type: functional, organism-based, Mus musculus; settings: Macrophage
Outline: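 Antiparasitic potency, reported as IC50, was measured against intracellular Leishmania infantum amastigotes. The parasite strain was MHOM/MA(BE)/67, and murine peritoneal macrophages served as host cells for the screen of a 10,000-compound diverse library from Life Chemicals.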

[3] = WHO-TDR: Cytotoxicity; assay type: toxicity, cell-based; settings: human, MRC5 cells
Plasmodium falciparum K1 = test: WHO-TDR: Malaria; assay type: functional, organism-based, Homo sapiens; settings: Erythrocyte
Outline: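 Antiplasmodial potency, expressed as IC50, was measured in a whole-organism assay on intra-erythrocytic Plasmodium falciparum K1 in human red blood cells. The screened library held 10,000 diverse compounds from Life Chemicals.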

Schistosoma mansoni [4] = test: as §1; assay type: functional, organism-based; outline: as §2
Trypanosoma cruzi = test: WHO-TDR: Chagas disease; assay type: functional, organism-based, Homo sapiens; settings: MRC5
Outline: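 Intracellular amastigotes of the Trypanosoma cruzi Tulahuen CL2 beta-galactosidase strain, grown in MRC-5SV2 human lung fibroblast host cells, were tested in a whole-organism screen. The compounds came from a 10,000-member diverse Life Chemicals library that had been filtered for drug-likeness and reactive groups. Previously published standard procedures were followed, with a reference drug as positive control, and potency is reported as IC50.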

Brugia malayi = test: WHO-TDR: Lymphatic Filariasis; assay type: functional; design: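 tested at 10 µM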
Outline: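 Values are percent inhibition and IC50 from a whole-organism screen against Brugia malayi microfilariae. The compounds, 10,000 in all, came from a diverse Life Chemicals library filtered for drug-likeness and reactive groups.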

Onchocerca ochengi = test: as §3; assay type: functional; design: concentration or dose not given beside the values; outline: as §4;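 further: at 12.5 µM on microfilariae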

| IC50 [1] [µg/mL] | IC50 (Leishmania infantum) [µg/mL] | IC50 (Plasmodium falciparum K1) [µg/mL] | IC50 (Schistosoma mansoni [4]) | Structure (SMILES) | % Inhibition (Schistosoma mansoni [2]) [%] | % Inhibition (Onchocerca lienalis) [%] | IC50 [3] [µg/mL] | IC50 (Trypanosoma cruzi) [µg/mL] | % Inhibition (Brugia malayi) [%] | % Inhibition (Onchocerca ochengi) [%] |
| --- | --- | --- | --- | --- | --- | --- | --- | --- | --- | --- |
| 0.383 (≈ 0.781 µM) | 5.12 (≈ 10.4 µM) | 1.2 (≈ 2.44 µM) | 4.3 µM | CN(C)CCCN(C(=O)c1cc(-c2cccs2)nc2ccccc12)c1nc2c(F)cccc2s1 | 100 | 0 | 4.21 (≈ 8.58 µM) | 4.32 (≈ 8.81 µM) |  |  |
| > 14.5 | > 14.5 | > 14.5 | 8.8 µM | O=C(Nc1cc2ccccc2cc1NC(=O)c1ccc2c(c1)OCCO2)c1ccc2c(c1)OCCO2 | 100 | 13.3 | > 14.5 | > 14.5 |  |  |
| > 13.6 | > 13.6 | > 13.6 | 9.8 µM | CCOC(=O)c1c(NC(=O)C(C)Sc2nnc(NC(C)=O)s2)sc2c1CCCC2 (configuration not stated) | 100 | 0 | > 13.6 | > 13.6 |  |  |
| 4.38 (≈ 8.92 µM) | 4.66 (≈ 9.49 µM) | > 8.86 | 7.4 µM | CN(CC1CCCO1)S(=O)(=O)c1ccc(C(=O)Nc2cccc(-c3nc4ccccc4o3)c2)cc1 (configuration not stated) | 100 | 13.3 | > 8.86 | > 8.86 |  |  |
| > 9.7 | > 9.7 | > 9.7 | 8.2 µM | COC(=O)c1sc(-c2ccccc2)cc1NC(=O)CCS(=O)(=O)c1ccccc1 | 100 | 13.3 | > 9.7 | > 9.7 |  |  |
| > 11 | > 11 | 7.35 (≈ 14.8 µM) | 9.9 µM | CCN(c1ccccc1)S(=O)(=O)c1ccc(C(=O)Nc2sc3c(c2C(=O)NC)CCCC3)cc1 | 100 | 13.3 | > 11 | 5.24 (≈ 10.5 µM) |  |  |
| > 11 | > 11 | > 11 | 5.7 µM | C=CCN(CC=C)S(=O)(=O)c1ccc(C(=O)Nc2nc3ccc(C(C)C)cc3s2)cc1 | 100 | 0 | > 11 | 4.48 (≈ 9.84 µM) |  |  |
| > 12.1 | > 12.1 | > 12.1 | 6.5 µM | CCc1ccc(NC(=O)c2oc3ccccc3c2NC(=O)Cc2cccs2)cc1 | 100 | 0 | > 12.1 | > 12.1 |  |  |
| > 14.7 | 4.75 (≈ 9.71 µM) | > 14.7 | 6.7 µM | Cc1ccc(NC(=O)c2oc3ccccc3c2NC(=O)CC(c2ccccc2)c2ccccc2)cc1C | 100 | 0 | > 14.7 | > 14.7 |  |  |
| 3.13 (≈ 9.49 µM) | 3.21 (≈ 9.71 µM) | > 9.91 | 5.2 µM | CCSc1nnc(NC(=O)CSc2nncc(=O)[nH]2)s1 | 100 | 0 | 1.95 (≈ 5.92 µM) | 3.09 (≈ 9.35 µM) |  |  |
| 3.24 (≈ 9.49 µM) | > 10.2 | 0.966 (≈ 2.83 µM) | 5.2 µM | O=C(CSc1nncc(=O)[nH]1)Nc1ccc(Br)cc1 | 100 | 0 | 1.76 (≈ 5.15 µM) | 2.82 (≈ 8.26 µM) |  |  |
| 2.91 (≈ 9.37 µM) | > 9.32 | 3.64 (≈ 11.7 µM) | 4.5 µM | Cc1ccc(NC(=O)CSc2nncc(=O)[nH]2)cc1Cl | 100 | 0 | 2.55 (≈ 8.2 µM) | 2.99 (≈ 9.61 µM) |  |  |
| > 10.9 | > 10.9 | > 10.9 | 6.3 µM | O=C(CSc1nncc(=O)[nH]1)Nc1cc(C(F)(F)F)ccc1Cl | 100 | 0 | > 10.9 | > 10.9 |  |  |
| > 12.6 | 4.07 (≈ 9.71 µM) | 10.4 (≈ 24.8 µM) | 2.7 µM | Cc1nc(-c2ccccc2)sc1C(=O)Nc1cccc(-c2cn3c(n2)SCC3)c1 | 100 | 0 | 8.81 (≈ 21.1 µM) | 10.5 (≈ 25 µM) |  |  |
| 0.428 (≈ 0.964 µM) | 0.467 (≈ 1.05 µM) | 1.44 (≈ 3.25 µM) | 4.3 µM | CN(C)CCCN(C(=O)/C=C/c1ccccc1Cl)c1nc2cc3c(cc2s1)OCO3 | 100 | 0 | 0.462 (≈ 1.04 µM) | 0.408 (≈ 0.919 µM) |  |  |
| 0.456 (≈ 1.07 µM) | 4.51 (≈ 10.5 µM) | 1.13 (≈ 2.64 µM) | 5.7 µM | COc1cc(OC)cc(C(=O)N(CCCN(C)C)c2nc3c(C)c(C)ccc3s2)c1 | 100 | 0 | 2.84 (≈ 6.64 µM) | 4.66 (≈ 10.9 µM) |  |  |
| 4.31 (≈ 10.5 µM) | 0.399 (≈ 0.971 µM) | > 12.3 | 4.3 µM | COc1ccc(N2CCCS2(=O)=O)cc1NC(=O)c1cc(Cl)ccc1OC | 100 | 13.3 | > 12.3 | 5.04 (≈ 12.3 µM) |  |  |
| > 12.5 | > 12.5 | > 12.5 | 6.6 µM | O=C(NCc1nnnn1-c1ccc(Cl)cc1)C1c2ccccc2Oc2ccccc21 | 100 | 0 | > 12.5 | > 12.5 |  |  |
| 4.4 (≈ 9.49 µM) | 4.5 (≈ 9.71 µM) | 0.51 (≈ 1.1 µM) | 8.3 µM | CCOc1ccc(C(=O)Nc2ccc(Nc3nc(C)cc(N(CC)CC)n3)cc2)cc1OCC | 100 | 20 | 3.94 (≈ 8.5 µM) | 0.428 (≈ 0.922 µM) |  |  |
| 3.63 (≈ 8.81 µM) | 3.9 (≈ 9.49 µM) | 0.77 (≈ 1.87 µM) | 7.4 µM | CCN(CC)c1cc(C)nc(Nc2ccc(NC(=O)c3c(F)cccc3F)cc2)n1 | 100 | -1 | 2.86 (≈ 6.95 µM) | 0.26 (≈ 0.632 µM) |  |  |
| 0.472 (≈ 1.24 µM) | 3.7 (≈ 9.71 µM) | 0.378 (≈ 0.99 µM) | 4.7 µM | CCN(CC)c1cc(C)nc(Nc2ccc(NC(=O)c3cccs3)cc2)n1 | 100 | -1 | 2.96 (≈ 7.76 µM) | 0.295 (≈ 0.773 µM) |  |  |
| > 15.1 | > 15.1 | > 15.1 | 5.1 µM | COc1cc(C)c(Cl)cc1S(=O)(=O)Nc1ccc(Nc2nc(C)cc(N3CCOCC3)n2)cc1 | 100 | 46.7 | > 15.1 | > 15.1 |  |  |
| 1.59 (≈ 4.37 µM) | > 10.9 | 0.396 (≈ 1.09 µM) | 2.36 µg/mL | O=C(c1ccccc1F)N1CCN(c2ccc(-c3ccccn3)nn2)CC1 | 100 |  | 2.77 (≈ 7.63 µM) | 0.375 (≈ 1.03 µM) | 33.33 | 100 |
| > 12.1 | > 12.1 | > 12.1 | 2.79 µg/mL | O=S(=O)(c1ccccc1Cl)N1CCN(c2ccc(-c3ccco3)nn2)CC1 | 100 |  | > 12.1 | > 12.1 | 0 | 0 |
| 2.53 (≈ 8.27 µM) | > 9.19 | 0.566 (≈ 1.85 µM) | 5.8 µM | CCOc1ccc(NC(=O)CSc2nncc(O)n2)cc1 | 100 | 0 | 3.01 (≈ 9.83 µM) | 3.3 (≈ 10.8 µM) |  |  |
